# In ChEMBL document CHEMBL1128335, “Design and synthesis of piperidine-3-carboxamides as human platelet aggregation inhibitors” (J Med Chem, 1995):
# Experiments:
# [1] = Partition coefficient (logP); assay type: physicochemical; details: octanol/water
# Homo sapiens [2] = species: Homo sapiens; experiment: Inhibitory activity against human platelet aggregation.; assay type: functional
# Procedure, shortened: (§1)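 Human citrated PRP (blood:3.2% citrate 8:1; 120g, 15 min, 23 °C), count adjusted to 250 000–300 000/mm^3 with autologous PPP, gassed with 5% CO2/95% air, held at 37 °C. Test compound incubated 4 min. Aggregation triggered with each donor's minimal ADP concentration giving full biphasic response. Light transmission recorded 5.5 min. IC50 from regression of % inhibition on log molar concentration; mean ± SE, 4–6 determinations.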
# Homo sapiens [3] = species: Homo sapiens; experiment: Inhibitory activity against human platelet aggregation at 200 uM; assay type: functional
# Homo sapiens [4] = species: Homo sapiens; experiment: Inhibitory activity against human platelet aggregation; Inactive; assay type: functional; procedure, shortened: as §1
SMILES,"IC50 (Homo sapiens [2]; Homo sapiens, read-out: IC50)",logP ([1]; read-out: logP),also measured
CCCCCCCCCCN1CCCC(C(=O)N2CCN(C(=O)C3CCCN(CCCCCCCCCC)C3)C(C)C2)C1 (stereo not drawn),20.9 µM,,logP [1]: 9.58
O=C(C1CCCN(Cc2ccc(CN3CCCC(C(=O)N4CCC(Cc5ccccc5)CC4)C3)cc2)C1)N1CCC(Cc2ccccc2)CC1 (stereo not drawn),277 µM,8.14,
CCN(CC)C(=O)C1CCCN(Cc2ccccc2-c2ccccc2CN2CCCC(C(=O)N(CC)CC)C2)C1 (stereo not drawn),354 µM,5.43,
c1cc(CN2CCCCC2)ccc1CN1CCCCC1,8460 µM,3.57,
CCCCCN1CCCC(C(=O)N2CCCN(C(=O)C3CCCN(CCCCC)C3)CC2)C1 (stereo not drawn),84.6 µM,4.63,
O=C(O)C1CCCN(Cc2ccc(CN3CCCC(C(=O)O)C3)cc2)C1 (stereo not drawn),> 500 µM,2.45,
Br.CCN(CC)C(=O)C1CCCN(Cc2ccc(C(C)(C)C)cc2)C1 (stereo not drawn),,4.83,inhibition at 200 µM (Homo sapiens [3]): 2%; IC50 (Homo sapiens [2]): Not Active
CCCN(C)C(=O)C1CCCN(Cc2ccc(CN3CCCC(C(=O)N(C)CCC)C3)cc2)C1 (stereo not drawn),34.6 µM,3.48,
CC(C)N(C(=O)C1CCCN(Cc2ccc(CN3CCCC(C(=O)N(C(C)C)C(C)C)C3)cc2)C1)C(C)C (stereo not drawn),58.8 µM,5.55,
CC(=O)NCC1CCCN(Cc2ccc(CN3CCCC(CNC(C)=O)C3)cc2)C1 (stereo not drawn),,0.74,
CCCCCCCCCCN1CCCC(C(=O)N2CC(C)N(C(=O)C3CCCN(CCCCCCCCCC)C3)CC2C)C1 (stereo not drawn),23.8 µM,,logP [1]: 10.096
CCCCCCN(C)C(=O)C1CCCN(Cc2ccc(CN3CCCC(C(=O)N(C)CCCCCC)C3)cc2)C1 (stereo not drawn),48.8 µM,6.59,
CCN(CC)C(=O)C1CCCN(Cc2ccc(Cl)cc2)C1 (stereo not drawn),217 µM,3.49,
O=C(C1CCCN(Cc2ccc(CN3CCCC(C(=O)N(Cc4ccccc4)Cc4ccccc4)C3)cc2)C1)N(Cc1ccccc1)Cc1ccccc1 (stereo not drawn),303 µM,8.03,
CCN(CC)C(=O)C1CCCN(Cc2ccc(-c3ccc(CN4CCCC(C(=O)N(CC)CC)C4)cc3)cc2)C1 (stereo not drawn),478 µM,5.43,
CCCCCCCCCCN1CCCC(C(=O)N2CCC(C3CCN(C(=O)C4CCCN(CCCCCCCCCC)C4)CC3)CC2)C1 (stereo not drawn),25.9 µM,,logP [1]: 11.322
CCCCCCCCCCN1CCCC(C(=O)N2CC(C)N(C(=O)C3CCCN(CCCCCCCCCC)C3)C(C)C2)C1 (stereo not drawn),22.9 µM,,logP [1]: 10.096
COc1cc(CNC(=O)C2CCCN(Cc3ccc(CN4CCCC(C(=O)NCc5cc(OC)c(OC)c(OC)c5)C4)cc3)C2)cc(OC)c1OC (stereo not drawn),134 µM,4.06,
CCCCN(CC)C(=O)C1CCCN(Cc2ccc(CN3CCCC(C(=O)N(CC)CCCC)C3)cc2)C1 (stereo not drawn),18.4 µM,5.55,
O=C(C1CCCN(Cc2ccc(CN3CCCC(C(=O)N4CCSCC4)C3)cc2)C1)N1CCSCC1 (stereo not drawn),311 µM,2.89,
CC(O)C1CCCN(Cc2ccc(CN3CCCC(C(C)O)C3)cc2)C1 (stereo not drawn),589 µM,2.3,
CCN(CC)C(=O)C1CCCN(CN2CC2)C1 (stereo not drawn),3250 µM,2.43,

SMILES,"IC50 (Homo sapiens [2]; Homo sapiens, read-out: IC50)",logP ([1]; read-out: logP),also measured
CCN(CC)C(=O)C1CCCN(CCCCCCCCCCCCN2CCCC(C(=O)N(CC)CC)C2)C1 (stereo not drawn),85.3 µM,6.96,
CCCCCCCCCCN1CCCC(C(=O)N(CC)CC)C1 (stereo not drawn),242 µM,5.76,
O=C(C1CCCN(Cc2ccc(CN3CCCC(C(=O)N4CCCC4)C3)cc2)C1)N1CCCC1 (stereo not drawn),32.7 µM,2.75,
CCN(CC)C(=S)C1CCCN(Cc2ccc(CN3CCCC(C(=S)N(CC)CC)C3)cc2)C1 (stereo not drawn),51.6 µM,5.01,
CCCCCCCCCCN1CCCC(NC(=O)C2CCCN(CCCCCCCCCC)C2)C1 (stereo not drawn),,,IC50 (Homo sapiens [4]): Not Active; logP [1]: 9.96
CC1CCCN(Cc2ccc(CN3CCCC(C)C3)cc2)C1 (stereo not drawn),> 500 µM,4.6,
O=C(C1CCCN(Cc2ccc(CN3CCCC(C(=O)N4CCCCC4)C3)cc2)C1)N1CCCCC1 (stereo not drawn),28.9 µM,3.79,
CCN(Cc1ccccc1)C(=O)C1CCCN(Cc2ccc(CN3CCCC(C(=O)N(CC)Cc4ccccc4)C3)cc2)C1 (stereo not drawn),37.7 µM,5.76,
CC(C)N(C)C(=O)C1CCCN(Cc2ccc(CN3CCCC(C(=O)N(C)C(C)C)C3)cc2)C1 (stereo not drawn),144 µM,3.48,
CCN(CC)C(=O)C1CCCN(CCCCCCCCCCN2CCCC(C(=O)N(CC)CC)C2)C1 (stereo not drawn),207 µM,5.92,
CCN(CC)C(=O)C1CCCN(CCCCCCCCN2CCCC(C(=O)N(CC)CC)C2)C1 (stereo not drawn),214 µM,4.89,
Br.Br.CCN(CC)C(=O)C1CC(C(=O)N(CC)CC)CN(Cc2ccc(CN3CC(C(=O)N(CC)CC)CC(C(=O)N(CC)CC)C3)cc2)C1 (stereo not drawn),,3.39,IC50 (Homo sapiens [4]): Not Active
CCCN(CCC)C(=O)C1CCCN(Cc2ccc(CN3CCCC(C(=O)N(CCC)CCC)C3)cc2)C1 (stereo not drawn),39.3 µM,5.55,
CCCCCCCCCCN1CCCC(C(=S)N(CC)CC)C1 (stereo not drawn),358 µM,6.53,
O=C(C1CCCN(Cc2ccc(CN3CCCC(C(=O)N4CCOCC4)C3)cc2)C1)N1CCOCC1 (stereo not drawn),1650 µM,0.74,
CCN(CC)C(=O)C1CCCN(CC2CCC(CN3CCCC(C(=O)N(CC)CC)C3)CC2)C1 (stereo not drawn),> 1000 µM,4.57,
CCN(CC)C(=O)C1CCCN(Cc2ccccc2)C1 (stereo not drawn),7400 µM,2.75,
CCCCCCCCCCN1CCCC(C(=O)N2CCN(C(=O)C3CCCN(CCCCCCCCCC)C3)CC2)C1 (stereo not drawn),16 µM,,logP [1]: 9.06
O=C(NCc1ccccc1)C1CCCN(Cc2ccc(CN3CCCC(C(=O)NCc4ccccc4)C3)cc2)C1 (stereo not drawn),53.6 µM,4.18,
CCN(CC)C(=O)C1CCCN(Cc2ccccc2Cl)C1 (stereo not drawn),2810 µM,3.49,
CCOC(=O)C1CCCN(Cc2ccc(CN3CCCC(C(=O)OCC)C3)cc2)C1 (stereo not drawn),757 µM,4.21,
CCN(CC)C(=O)C1CCCN(Cc2cccc(Cl)c2)C1 (stereo not drawn),1650 µM,3.49,
